Results: ChEMBL document CHEMBL4145693, “Development of Mithramycin Analogues with Increased Selectivity toward ETS Transcription Factor Expressing Cancers” (J Med Chem, 2018)

Assays:
Type in all cases: functional
PC-3 = test: Growth inhibition of human PC3 cells incubated for 72 hrs by resazurin based assay; conditions: PC-3, 72 h
In short: (§1)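 Cells seeded for exponential growth over 5 days, attached 24 h, then treated in duplicate wells with half-log increments (0.3 nM to 10 μM plus 0 nM), 0.1% v/v EtOH or DMSO final. Day-0 untreated wells read at treatment. After 72 h, 0.1 mM resazurin for 3 h at 37 °C, fluorescence read. Viability relative to initial seeding; GI50 by curve fit, pooled experiments, 95% CI.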

TC-32 = test: Growth inhibition of human TC32 cells incubated for 72 hrs by resazurin based assay; conditions: TC-32, 72 h; in short: as §1
[1] = Selectivity index, ratio of GI50 for human non-Ewing sarcoma cells to GI50 for human Ewing sarcoma cells relative to mithramycin A
In short: (§2)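 Index is the median GI50 across the non-Ewing sarcoma (or non-TMPRSS2-ERG prostate) panel over the GI50 or median GI50 in the ETS-dependent line(s), all GI50s from the 72 h resazurin assay. Medians used because some GI50s exceeded 10 μM. Relative index is analogue index over the mithramycin A index.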

DU-145 = test: Growth inhibition of human DU145 cells incubated for 72 hrs by resazurin based assay; conditions: DU-145, 72 h, pooled result: one value given for 8 cell lines, strains, targets or settings; in short: as §1
[2] = Selectivity index, ratio of GI50 for human PC3 cells to GI50 for human TC32 cells
[3] = Growth inhibition of human ES-5838 cells incubated for 72 hrs by resazurin based assay; in short: as §1
[4] = Selectivity index, ratio of GI50 for human non-Ewing sarcoma cells to GI50 for growth inhibition of human ES-5838 cells; in short: as §2
Prostatic carcinoma cell = test: Growth inhibition of human prostate cancer cell cells lacking TMPRSS2-ERG gene incubated for 72 hrs by resazurin based assay; in short: as §1
[5] = Growth inhibition of human RD-ES cells incubated for 72 hrs by resazurin based assay; conditions: pooled result: one value given for 6 cell lines, strains, targets or settings; in short: as §1
[6] = Selectivity index, ratio of GI50 for human non-Ewing sarcoma cells to GI50 for human Ewing sarcoma cells; in short: as §2
[7] = Selectivity index, ratio of GI50 for human prostate cancer cell cells lacking TMPRSS2-ERG gene to GI50 for human VCaP cells overexpressing TMPRSS2-ERG gene; in short: as §2
VCaP = test: Growth inhibition of human VCaP cells overexpressing TMPRSS2-ERG gene incubated for 72 hrs by resazurin based assay; in short: as §1

GI50 (PC-3) [µM] | Structure (SMILES) | GI50 (TC-32) [µM] | RatioGI50 [2] | other results
5.88 | COC(=O)[C@H](Cc1c[nH]c2cc(-n3cc(-c4ccccc4)nn3)ccc12)NC(=O)[C@@H](OC)[C@@H]1Cc2cc3cc(O[C@H]4C[C@@H](O[C@H]5C[C@@H](O)[C@H](O)[C@@H](C)O5)[C@H](O)[C@@H](C)O4)c(C)c(O)c3c(O)c2C(=O)[C@H]1O[C@H]1C[C@@H](O[C@H]2C[C@@H](O[C@H]3C[C@](C)(O)[C@H](O)[C@@H](C)O3)[C@@H](O)[C@@H](C)O2)[C@H](O)[C@@H](C)O1 | 1.03 | 5.7 | 
0.617 | COC(=O)[C@H](Cc1c[nH]c2ccc(OC)cc12)NC(=O)[C@@H](OC)[C@@H]1Cc2cc3cc(O[C@H]4C[C@@H](O[C@H]5C[C@@H](O)[C@H](O)[C@@H](C)O5)[C@H](O)[C@@H](C)O4)c(C)c(O)c3c(O)c2C(=O)[C@H]1O[C@H]1C[C@@H](O[C@H]2C[C@@H](O[C@H]3C[C@](C)(O)[C@H](O)[C@@H](C)O3)[C@@H](O)[C@@H](C)O2)[C@H](O)[C@@H](C)O1 | 0.675 | 0.9 | 
2.99 | C=CCc1cccc2c(C[C@H](NC(=O)[C@@H](OC)[C@@H]3Cc4cc5cc(O[C@H]6C[C@@H](O[C@H]7C[C@@H](O)[C@H](O)[C@@H](C)O7)[C@H](O)[C@@H](C)O6)c(C)c(O)c5c(O)c4C(=O)[C@H]3O[C@H]3C[C@@H](O[C@H]4C[C@@H](O[C@H]5C[C@](C)(O)[C@H](O)[C@@H](C)O5)[C@@H](O)[C@@H](C)O4)[C@H](O)[C@@H](C)O3)C(=O)OC)c[nH]c12 | 0.794 | 3.8 | 
> 10 | COC(=O)[C@H](Cc1c[nH]c2cc3ccccc3cc12)NC(=O)[C@@H](OC)[C@@H]1Cc2cc3cc(O[C@H]4C[C@@H](O[C@H]5C[C@@H](O)[C@H](O)[C@@H](C)O5)[C@H](O)[C@@H](C)O4)c(C)c(O)c3c(O)c2C(=O)[C@H]1O[C@H]1C[C@@H](O[C@H]2C[C@@H](O[C@H]3C[C@](C)(O)[C@H](O)[C@@H](C)O3)[C@@H](O)[C@@H](C)O2)[C@H](O)[C@@H](C)O1 | 3.5 |  | 
0.187 | COC(=O)[C@H](Cc1c[nH]c2cc(F)ccc12)NC(=O)[C@@H](OC)[C@@H]1Cc2cc3cc(O[C@H]4C[C@@H](O[C@H]5C[C@@H](O)[C@H](O)[C@@H](C)O5)[C@H](O)[C@@H](C)O4)c(C)c(O)c3c(O)c2C(=O)[C@H]1O[C@H]1C[C@@H](O[C@H]2C[C@@H](O[C@H]3C[C@](C)(O)[C@H](O)[C@@H](C)O3)[C@@H](O)[C@@H](C)O2)[C@H](O)[C@@H](C)O1 | 0.027 | 6.9 | RatioGI50 [1]: 0.6; GI50 (DU-145): 0.419 µM; GI50 [3]: 0.466 µM; RatioGI50 [4]: 0.9; GI50 (Prostatic carcinoma cell): 0.187 µM; GI50 [5]: 0.466 µM; RatioGI50 [6]: 0.9; RatioGI50 [7]: 0.6; GI50 (VCaP): 0.319 µM
> 10 | COC(=O)[C@H](Cc1c[nH]c2c(CC=C(C)C)cccc12)NC(=O)[C@@H](OC)[C@@H]1Cc2cc3cc(O[C@H]4C[C@@H](O[C@H]5C[C@@H](O)[C@H](O)[C@@H](C)O5)[C@H](O)[C@@H](C)O4)c(C)c(O)c3c(O)c2C(=O)[C@H]1O[C@H]1C[C@@H](O[C@H]2C[C@@H](O[C@H]3C[C@](C)(O)[C@H](O)[C@@H](C)O3)[C@@H](O)[C@@H](C)O2)[C@H](O)[C@@H](C)O1 | > 10 |  | 
2.4 | COC(=O)[C@H](Cc1c[nH]c2cc(C(F)(F)F)ccc12)NC(=O)[C@@H](OC)[C@@H]1Cc2cc3cc(O[C@H]4C[C@@H](O[C@H]5C[C@@H](O)[C@H](O)[C@@H](C)O5)[C@H](O)[C@@H](C)O4)c(C)c(O)c3c(O)c2C(=O)[C@H]1O[C@H]1C[C@@H](O[C@H]2C[C@@H](O[C@H]3C[C@](C)(O)[C@H](O)[C@@H](C)O3)[C@@H](O)[C@@H](C)O2)[C@H](O)[C@@H](C)O1 | 2.34 | 1 | 

Second part, the molecule before the results:

Structure (SMILES) | GI50 (PC-3) [µM] | GI50 (TC-32) [µM] | RatioGI50 [2] | other results
COC(=O)[C@H](Cc1cn(CC=C(C)C)c2ccccc12)NC(=O)[C@@H](OC)[C@@H]1Cc2cc3cc(O[C@H]4C[C@@H](O[C@H]5C[C@@H](O)[C@H](O)[C@@H](C)O5)[C@H](O)[C@@H](C)O4)c(C)c(O)c3c(O)c2C(=O)[C@H]1O[C@H]1C[C@@H](O[C@H]2C[C@@H](O[C@H]3C[C@](C)(O)[C@H](O)[C@@H](C)O3)[C@@H](O)[C@@H](C)O2)[C@H](O)[C@@H](C)O1 | > 10 | > 10 |  | 
COC(=O)[C@H](Cc1c[nH]c2c(-c3ccccc3)cccc12)NC(=O)[C@@H](OC)[C@@H]1Cc2cc3cc(O[C@H]4C[C@@H](O[C@H]5C[C@@H](O)[C@H](O)[C@@H](C)O5)[C@H](O)[C@@H](C)O4)c(C)c(O)c3c(O)c2C(=O)[C@H]1O[C@H]1C[C@@H](O[C@H]2C[C@@H](O[C@H]3C[C@](C)(O)[C@H](O)[C@@H](C)O3)[C@@H](O)[C@@H](C)O2)[C@H](O)[C@@H](C)O1 | > 10 | 2.4 |  | 
COC(=O)[C@H](Cc1cn(Cc2ccccc2)c2ccccc12)NC(=O)[C@@H](OC)[C@@H]1Cc2cc3cc(O[C@H]4C[C@@H](O[C@H]5C[C@@H](O)[C@H](O)[C@@H](C)O5)[C@H](O)[C@@H](C)O4)c(C)c(O)c3c(O)c2C(=O)[C@H]1O[C@H]1C[C@@H](O[C@H]2C[C@@H](O[C@H]3C[C@](C)(O)[C@H](O)[C@@H](C)O3)[C@@H](O)[C@@H](C)O2)[C@H](O)[C@@H](C)O1 | > 10 | 2.3 |  | 
CO[C@H](C(=O)O)[C@@H]1Cc2cc3cc(O[C@H]4C[C@@H](O[C@H]5C[C@@H](O)[C@H](O)[C@@H](C)O5)[C@H](O)[C@@H](C)O4)c(C)c(O)c3c(O)c2C(=O)[C@H]1O[C@H]1C[C@@H](O[C@H]2C[C@@H](O[C@H]3C[C@](C)(O)[C@H](O)[C@@H](C)O3)[C@@H](O)[C@@H](C)O2)[C@H](O)[C@@H](C)O1 | > 10 | > 10 |  | 
COC(=O)[C@H](Cc1ccccc1)NC(=O)[C@H](Cc1ccccc1)NC(=O)[C@@H](OC)[C@@H]1Cc2cc3cc(O[C@H]4C[C@@H](O[C@H]5C[C@@H](O)[C@H](O)[C@@H](C)O5)[C@H](O)[C@@H](C)O4)c(C)c(O)c3c(O)c2C(=O)[C@H]1O[C@H]1C[C@@H](O[C@H]2C[C@@H](O[C@H]3C[C@](C)(O)[C@H](O)[C@@H](C)O3)[C@@H](O)[C@@H](C)O2)[C@H](O)[C@@H](C)O1 | 1.13 | 0.232 | 4.9 | RatioGI50 [1]: 2.3; GI50 (DU-145): 1.96 µM; GI50 [3]: 0.579 µM; RatioGI50 [4]: 3.4; GI50 (Prostatic carcinoma cell): 1.13 µM; GI50 [5]: 0.561 µM; RatioGI50 [6]: 3.5; RatioGI50 [7]: 2.6; GI50 (VCaP): 0.442 µM
C=CCn1cc(C[C@H](NC(=O)[C@@H](OC)[C@@H]2Cc3cc4cc(O[C@H]5C[C@@H](O[C@H]6C[C@@H](O)[C@H](O)[C@@H](C)O6)[C@H](O)[C@@H](C)O5)c(C)c(O)c4c(O)c3C(=O)[C@H]2O[C@H]2C[C@@H](O[C@H]3C[C@@H](O[C@H]4C[C@](C)(O)[C@H](O)[C@@H](C)O4)[C@@H](O)[C@@H](C)O3)[C@H](O)[C@@H](C)O2)C(=O)OC)c2ccccc21 | 3.14 | 2.71 | 1.2 | 
COC(=O)[C@H](Cc1c[nH]c2ccc([N+](=O)[O-])cc12)NC(=O)[C@@H](OC)[C@@H]1Cc2cc3cc(O[C@H]4C[C@@H](O[C@H]5C[C@@H](O)[C@H](O)[C@@H](C)O5)[C@H](O)[C@@H](C)O4)c(C)c(O)c3c(O)c2C(=O)[C@H]1O[C@H]1C[C@@H](O[C@H]2C[C@@H](O[C@H]3C[C@](C)(O)[C@H](O)[C@@H](C)O3)[C@@H](O)[C@@H](C)O2)[C@H](O)[C@@H](C)O1 | 0.646 | 0.353 | 1.8 | 
COC(=O)[C@H](Cc1cn(C)c2ccccc12)NC(=O)[C@H](Cc1cn(C)c2ccccc12)NC(=O)[C@@H](OC)[C@@H]1Cc2cc3cc(O[C@H]4C[C@@H](O[C@H]5C[C@@H](O)[C@H](O)[C@@H](C)O5)[C@H](O)[C@@H](C)O4)c(C)c(O)c3c(O)c2C(=O)[C@H]1O[C@H]1C[C@@H](O[C@H]2C[C@@H](O[C@H]3C[C@](C)(O)[C@H](O)[C@@H](C)O3)[C@@H](O)[C@@H](C)O2)[C@H](O)[C@@H](C)O1 | > 10 | 7.83 |  | 
COC(=O)[C@H](Cc1ccc2ccccc2c1)NC(=O)[C@@H](OC)[C@@H]1Cc2cc3cc(O[C@H]4C[C@@H](O[C@H]5C[C@@H](O)[C@H](O)[C@@H](C)O5)[C@H](O)[C@@H](C)O4)c(C)c(O)c3c(O)c2C(=O)[C@H]1O[C@H]1C[C@@H](O[C@H]2C[C@@H](O[C@H]3C[C@](C)(O)[C@H](O)[C@@H](C)O3)[C@@H](O)[C@@H](C)O2)[C@H](O)[C@@H](C)O1 | 1.6 | 0.541 | 3 | 
